Bounds are passed on as bounds.

As a reminder, the EC50 is the concentration that produces a half-maximal response.

Data set [1] relates to MCF-7 cells. Conditions: cited from earlier work.
Data set [2] relates to ER(+) Ishikawa cells. The data set is described as follows: Induction of alkaline phosphatase in Ishikawa cells. It is filed as cell-based, human.
Data set [3] has as its system T47D/neo cells. The data set is described as follows: ERE activation, luciferase reporter in T47D/neo cells. It is filed as cell-based, human. Conditions: read-out: EC50 ERE-luciferase activation, classical ER-dependent. The method in brief: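 T47D:A18/neo stable transfectants were grown in RPMI 1640 with 10% FBS and G418 (500 µg/mL), then held 3 days in phenol red-free, E2-depleted RPMI with G418. 8 × 10^6 cells were electroporated with ERE-tk-Luc (5 µg) plus pCMVβ β-gal (1 µg). The next day, test compound (10^-9–10^-7 mol/L), E2 (10^-9 mol/L) or ethanol vehicle was added for 18 h. Luciferase luminescence was normalized to β-gal.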
For orientation: In a reporter assay the amount or activity of a reporter protein is the signal.

The format of data set [4] is in vitro ADME, human. Conditions: four days.

Consider 17-beta estradiol [Compound E2], for which the “Potency of E2 relative to the E2–dendrimer conjugate” value in data set [1] was 3–4 orders of magnitude.

On to `NC[C@H]1O[C@@H]2O[C@H]3[C@H](O)[C@@H](O)[C@@H](O[C@H]4[C@H](O)[C@@H](O)[C@@H](O[C@H]5[C@H](O)[C@@H](O)[C@@H](O[C@H]6[C@H](O)[C@@H](O)[C@@H](O[C@H]7[C@H](O)[C@@H](O)[C@@H](O[C@H]8[C@H](O)[C@@H](O)[C@@H](O[C@H]1[C@H](O)[C@H]2O)O[C@@H]8CN)O[C@@H]7CN)O[C@@H]6CN)O[C@@H]5CN)O[C@@H]4CN)O[C@@H]3CN` [ACD, Per-6-amino-6-deoxy-β-cyclodextrin], for which the “Estrogenic activity, result in words” value in data set [2] is “inactive”. Same read-out and setting: as for `[N-]=[N+]=NC[C@H]1O[C@@H]2O[C@H]3[C@H](O)[C@@H](O)[C@@H](O[C@H]4[C@H](O)[C@@H](O)[C@@H](O[C@H]5[C@H](O)[C@@H](O)[C@@H](O[C@H]6[C@H](O)[C@@H](O)[C@@H](O[C@H]7[C@H](O)[C@@H](O)[C@@H](O[C@H]8[C@H](O)[C@@H](O)[C@@H](O[C@H]1[C@H](O)[C@H]2O)O[C@@H]8CN=[N+]=[N-])O[C@@H]7CN=[N+]=[N-])O[C@@H]6CN=[N+]=[N-])O[C@@H]5C/N=[NH+]\[NH-])O[C@@H]4CN=[N+]=[N-])O[C@@H]3CN=[N+]=[N-]` [Compound 2, Per-6-azido-6-deoxy-β-cyclodextrin], the entry is “inactive”. With “Per-6-(estradiol-17-(1H-1,2,3-triazol-4-yl))-6-deoxy-β-cyclodextrin [Compound 7EqCD]”, in data set [3], the 50% effective concentration (EC50) is greater than 100 nM. Moreover, in data set [4] (7EqCD 10 nM, Ishikawa cells), the “Free EE2 in cell supernatant” value was less than 50 pM. In data set [4] (Ishikawa cell culture), the “Free estrogen (EE2 or E2) in cell supernatant, result in words” value is on record as “EE2 was not observed above detection limits”.

The record behind these values is PMC2906776 (Bioorganic & medicinal chemistry, 2009).
